# Source: ChEMBL document CHEMBL1157404, “Linear and cyclic peptides from the entomopathogenic bacterium Xenorhabdus nematophilus” (J Nat Prod, 2008)
# The source made the active and inactive calls. The rule behind the calls is not given here. Bridge positions count the residues as written; N and C are the ends. Square brackets hold non-standard residues; d marks the D form. Peptide text beside a SMILES is read from it. * marks the point of attachment. NMeF = CN[C@@H](Cc1ccccc1)C(=O)O; NMeL = CN[C@@H](CC(C)C)C(=O)O; NHPhenethyl = c1ccc(CCN*)cc1; PhAc = O=C(Cc1ccccc1)*; βAla = NCCC(=O)O
# Assays:
# Bacillus subtilis [1] = experiment: Antibacterial activity against Bacillus subtilis DSM 347; type: functional
# Pseudomonas syringae [2] = experiment: Antibacterial activity against Pseudomonas syringae var.aptata DSM 50252; type: functional
# Ralstonia solanacearum [3] = experiment: Antibacterial activity against Ralstonia solanacearum DSM 9544; type: functional
# Erwinia amylovora [4] = experiment: Antibacterial activity against Erwinia amylovora; type: functional
# Pseudomonas fluorescens [5] = experiment: Antibacterial activity against Pseudomonas fluorescens NCIMB 10586; type: functional
# Galleria mellonella = experiment: Insecticidal activity against Galleria mellonella after 6 days; type: functional, organism-based
# Method in brief: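 Oral toxicity test on greater wax moth larvae. Compounds were dissolved at 1 mg/mL in 50% aqueous EtOH. Larvae were held at 35 °C for 6 days, then mortality and ability to spin silk were recorded. Four replicates were run, with two for one compound.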
# Erwinia amylovora [6] = experiment: Antibacterial activity against Erwinia amylovora at 40 ug/mL; type: functional, organism-based
# Pseudomonas fluorescens [7] = experiment: Antibacterial activity against Pseudomonas fluorescens NCIMB 10586 at 40 ug/mL; type: functional, organism-based
# Mammaliicoccus lentus [8] = experiment: Antibacterial activity against Staphylococcus lentus DSM 6672 at 40 ug/mL; type: functional, organism-based
# Ralstonia solanacearum [9] = experiment: Antibacterial activity against Ralstonia solanacearum DSM 9544 at 40 ug/mL; type: functional, organism-based
# Escherichia coli = experiment: Antibacterial activity against Escherichia coli K12 DSM 489 at 40 ug/mL; type: functional, organism-based
# Bacillus subtilis [10] = experiment: Antibacterial activity against Bacillus subtilis DSM 347 at 40 ug/mL; type: functional, organism-based
# Nakaseomyces glabratus = experiment: Antifungal activity against Candida glabrata DSM 6425 at 40 ug/mL; type: functional, organism-based
# Artemia salina = experiment: Toxicity against Artemia salina assessed as number of immotile nauplii per well after 24 hrs; type: organism-based
# Method in brief: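 Compounds were serially diluted 2-fold over 50 to 0.781 µg/well in microplate wells, and the wells were dried before the brine shrimp nauplii were exposed.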
# Pseudomonas syringae [11] = experiment: Antibacterial activity against Pseudomonas syringae var.aptata DSM 50252 at 40 ug/mL; type: functional, organism-based
# Xanthomonas campestris [12] = experiment: Antibacterial activity against Xanthomonas campestris DSM 2405 at 40 ug/mL; type: functional, organism-based
# Xanthomonas campestris [13] = experiment: Antibacterial activity against Xanthomonas campestris DSM 2405; type: functional
# Mammaliicoccus lentus [14] = experiment: Antibacterial activity against Staphylococcus lentus DSM 6672; type: functional
SMILES,MIC (Bacillus subtilis [1]) [µg/mL],MIC (Pseudomonas syringae [2]) [µg/mL],MIC (Ralstonia solanacearum [3]) [µg/mL],MIC (Erwinia amylovora [4]) [µg/mL],MIC (Pseudomonas fluorescens [5]) [µg/mL],Activity (Galleria mellonella),Activity (Erwinia amylovora [6]),Activity (Pseudomonas fluorescens [7]),Activity (Mammaliicoccus lentus [8]),Activity (Ralstonia solanacearum [9]),Activity (Escherichia coli),Activity (Bacillus subtilis [10]),Activity (Nakaseomyces glabratus),IC50 (Artemia salina) [µg/mL],Activity (Pseudomonas syringae [11]),Activity (Xanthomonas campestris [12]),MIC (Xanthomonas campestris [13]) [µg/mL],Activity (Mammaliicoccus lentus [14]) [%]
C[C@H]1OC(=O)CCNC(=O)[C@H](Cc2c[nH]c3ccccc23)NC(=O)[C@H](Cc2c[nH]c3ccccc23)NC(=O)[C@H]1NC(=O)Cc1ccccc1 [XENEAMATIDE] (PhAc-TWW[βAla]; ester 1-C),10,10,10,10,10,Active,–,–,–,–,–,–,–,–,–,–,–,–
CN[C@@H](CC(C)C)C(=O)N(C)[C@@H](Cc1ccccc1)C(=O)NCCc1c[nH]c2ccccc12 [XENORTIDE B],–,–,–,–,–,–,inactive,inactive,inactive,inactive,inactive,inactive,inactive,200,inactive,inactive,–,–
CC(C)CC(NC(=O)[C@@H](O)[C@@H](O)C1CCCN1)C1Cc2cccc(O)c2C(=O)O1 (stereo partly specified),20,40,–,–,–,–,–,–,–,–,–,–,–,9,–,–,40,70
CC[C@H](C)C(=O)C(=O)NCCc1c[nH]c2ccccc12 [NEMATOPHIN],–,–,–,–,–,–,inactive,inactive,inactive,inactive,inactive,inactive,inactive,50,inactive,inactive,–,–
CN[C@@H](CC(C)C)C(=O)N(C)[C@@H](Cc1ccccc1)C(=O)NCCc1ccccc1 [XENORTIDE A] (H-[NMeL]-[NMeF]-NHPhenethyl),–,–,–,–,–,–,inactive,inactive,inactive,inactive,inactive,inactive,inactive,200,inactive,inactive,–,–
